Laboratory results taken from ChEMBL document CHEMBL1134294, “A prodrug form of a Plasmodium falciparum glutathione reductase inhibitor conjugated with a 4-anilinoquinoline” (J Med Chem, 2001).
pEC50, pIC50: −log10 of the molar value. Activity calls are given as the source filed them. The rule behind the calls is not given here.

Assays:
[1] = system: Plasmodium falciparum; assay: Effective dose against chloroquine-resistant Plasmodium falciparum FcB1R; assay type: functional
Summary of the method: (§1)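 Asynchronous cultures in human erythrocytes (0.5% parasitemia, 1% hematocrit) received serially diluted drug, DMSO ≤0.1%. After 24 h at 37 °C, 0.5 μCi [3H]hypoxanthine was added and incubation continued another 24 h. Growth inhibition was taken versus drug-free control, ED50 read from the concentration–response curve, and reported as mean of ≥3 independent experiments.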

[2] = target: T1, Glutathione reductase, mitochondrial (Homo sapiens) (UniProt P00390); assay: Competitive inhibition of human Glutathione Reductase
T1 sequence (whole entry): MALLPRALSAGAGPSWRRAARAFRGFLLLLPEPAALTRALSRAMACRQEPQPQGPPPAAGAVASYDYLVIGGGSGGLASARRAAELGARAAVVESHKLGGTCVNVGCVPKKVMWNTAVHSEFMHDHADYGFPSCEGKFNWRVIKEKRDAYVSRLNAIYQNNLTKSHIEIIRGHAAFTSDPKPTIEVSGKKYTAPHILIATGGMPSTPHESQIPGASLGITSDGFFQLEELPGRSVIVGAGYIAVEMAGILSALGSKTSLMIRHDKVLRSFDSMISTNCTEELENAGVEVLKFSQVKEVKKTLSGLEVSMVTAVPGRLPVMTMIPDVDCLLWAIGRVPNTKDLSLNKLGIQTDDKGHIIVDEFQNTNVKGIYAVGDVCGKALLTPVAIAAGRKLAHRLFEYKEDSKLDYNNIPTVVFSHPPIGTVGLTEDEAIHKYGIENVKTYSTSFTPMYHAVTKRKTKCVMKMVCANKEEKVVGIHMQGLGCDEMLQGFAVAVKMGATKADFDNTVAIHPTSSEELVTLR

[3] = target: Glutathione reductase (Plasmodium falciparum 3D7, UniProt O15770); assay: In vitro inhibition of Plasmodium falciparum Glutathione Reductase; set-up: species or system FcB1
Summary of the method: (§2)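 Recombinant purified GR (about 5 mU/ml) with 100 μM NADPH in 47 mM potassium phosphate, 200 mM KCl, 1 mM EDTA, pH 6.9, at 25 °C. Enzyme, NADPH and inhibitor are premixed and the reaction is started with 100 μM GSSG. NADPH loss is read at 340 nm. IC50 is taken from increasing inhibitor concentrations in 1% final DMSO, run in duplicate.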

[4] = target: Glutathione reductase (Plasmodium falciparum 3D7) (UniProt O15770); assay: Competitive inhibition of Plasmodium falciparum Glutathione Reductase; conditions: Plasmodium falciparum FcB1
[5] = target: T2, Glutathione reductase, mitochondrial (Homo sapiens, UniProt P00390); assay: In vitro inhibition of human Glutathione Reductase; summary of the method: as §2
T2 sequence (P00390 whole entry): T1 sequence (whole entry)

[6] = system: Mus musculus; assay: Percentage excess MST, when used as the chlorohydrate in mice infected with Plasmodium berghei (i.p., 40 mg/kg); assay type: functional; conditions: route intraperitoneal
Summary of the method: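 Female Swiss CD-1 mice (four weeks, 20–25 g), three per group, were infected ip with about 10^7 P. berghei ANKA parasitized erythrocytes. Dosing was 40 mg/kg in 100% DMSO, given orally at infection, then ip over the following 4 days. Parasitemia was counted daily. Activity was scored as percentage excess mean survival time over DMSO-treated infected controls.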

[7] = system: Plasmodium falciparum; assay: Effect on protein of chloroquine-resistant Plasmodium falciparum K1 culture after 24 hrs at 30 nM; assay type: functional
Summary of the method: (§3)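 Synchronized K1 ring cultures were treated 24 h, then saponin-isolated and freeze-thawed. Extract was diluted in 150 mM KH2PO4, pH 8.0, and nucleic acid and protein were estimated from absorbance at 260 and 280 nm. Protein was also measured by dye-binding assay with BSA standard.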

[8] = system: Plasmodium falciparum; assay: Effect on nucleic acid of chloroquine-resistant Plasmodium falciparum K1 culture after 24 hrs at 500 nM; assay type: functional; summary of the method: as §3
[9] = system: Plasmodium falciparum; assay: Effect on protein of chloroquine-resistant Plasmodium falciparum K1 culture after 24 hrs at 500 nM; assay type: functional; summary of the method: as §3
[10] = target: Glutathione reductase (Plasmodium falciparum K1) (UniProt Q94655); assay: Effect on glutathione reductase activity of chloroquine-resistant Plasmodium falciparum K1 in culture after 24 hrs treatment at 30 nM conc; assay type: functional
Summary of the method: (§4)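 After 24 h exposure of synchronized K1 ring cultures, parasites were saponin-isolated and freeze-thaw extracts prepared. GR activity was assayed at 25 °C with 100 μM NADPH and 100 μM GSSG in 47 mM potassium phosphate, 200 mM KCl, 1 mM EDTA, pH 6.9, following NADPH consumption at 340 nm.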

[11] = system: Plasmodium falciparum; assay: In vitro efficacy for chloroquine-resistant Plasmodium falciparum K1; assay type: functional; conditions: read-out: ED50 (the source's name); summary of the method: as §1
[12] = system: Plasmodium falciparum; assay: In vitro efficacy for chloroquine-sensitive Plasmodium falciparum F32; conditions: read-out: ED50 (the source's name)
[13] = system: Mus musculus; assay: Percentage of parasitaemia on day 18 in mice infected with Plasmodium berghei (ip, 40 mg/kg); assay type: functional
Summary of the method: (§5)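 Female Swiss CD-1 mice (four-week-old, 20–25 g, three per group) are infected ip with about 10⁷ P. berghei ANKA 65 parasitized erythrocytes from a donor. On the day of infection they receive 40 mg/kg orally in 100% DMSO, then daily ip for 4 days. Parasitemia is counted daily. Controls get DMSO only.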

[14] = system: Plasmodium falciparum; assay: In vitro efficacy for chloroquine-resistant Plasmodium falciparum FcB1; assay type: functional; conditions: read-out: ED50 (the source's name); summary of the method: as §1
[15] = system: Plasmodium falciparum; assay: Effect on glutathione reductase activity of chloroquine-resistant Plasmodium falciparum K1 culture after 24 hrs at 500 nM; assay type: functional; summary of the method: as §4
[16] = system: Plasmodium falciparum; assay: In vitro efficacy for chloroquine-resistant Plasmodium falciparum W2; assay type: functional; conditions: read-out: ED50 (the source's name); summary of the method: as §1
[17] = Susceptibility of compound to hydrolysis at 37 degrees C at pH 5.0 acetate medium; assay type: ADME
Summary of the method: (§6)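 Prodrug (100 μM final, from 1 mM stock in 10% aqueous DMSO) is incubated at 37 °C in pH 7.4 phosphate buffer (150 mM NaCl, 4 mM NaH₂PO₄, 25 mM NaHCO₃) or pH 5.0 acetate (150 mM NaCl, 10 mM NaOAc). Half-life of ester disappearance is found by HPLC as the mean of two determinations.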

[18] = system: Plasmodium falciparum; assay: Effect on nucleic acid of chloroquine-resistant Plasmodium falciparum K1 culture after 24 hrs at 30 nM; assay type: functional; summary of the method: as §3
[19] = system: Plasmodium falciparum; assay: Effect on glutathione content of chloroquine-resistant Plasmodium falciparum K1 culture after 24 hrs at 30 nM; assay type: functional
Summary of the method: (§7)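 Sorbitol-synchronized K1 rings (5% hematocrit, 3.7% parasitemia) exposed 24 h, then saponin-lysed and freeze-thawed. Extract (40 μL) was deproteinized with 2 volumes of 5% sulfosalicylic acid. Total glutathione was measured by GR-coupled DTNB-GSH recycling against a GSH standard curve. Expressed as nmol/mg protein.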

[20] = Susceptibility of compound to hydrolysis at 37 degrees C at pH 7.4 phosphate buffer; assay type: ADME; summary of the method: as §6
[21] = target: T3, Glutathione S-transferase (Plasmodium falciparum) (UniProt Q8ILQ7); assay: Effect on glutathione S-transferase (GST) activity of chloroquine-resistant Plasmodium falciparum K1 in culture after 24 hrs treatment at 150 nM conc; assay type: functional
T3 sequence (whole entry): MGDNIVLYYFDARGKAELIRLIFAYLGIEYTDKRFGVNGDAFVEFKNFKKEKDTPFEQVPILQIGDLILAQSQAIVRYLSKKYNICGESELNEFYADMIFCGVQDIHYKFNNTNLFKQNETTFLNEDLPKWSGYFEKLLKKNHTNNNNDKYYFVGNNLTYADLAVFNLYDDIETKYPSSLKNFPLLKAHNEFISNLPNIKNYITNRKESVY
Summary of the method: (§8)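 K1 ring-stage cultures (sorbitol-synchronized, 5% hematocrit, 3.7% parasitemia) treated 24 h. Parasites were released with 0.02% saponin (10 min, 37 °C), freeze-thawed three times and the supernatant assayed. GST activity was read spectrophotometrically at 340 nm with 0.5 mM CDNB and 1 mM GSH in 100 mM potassium phosphate, 1 mM EDTA, pH 6.5. Reported as mU/mg protein.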

[22] = system: Mus musculus; assay: Percentage of parasitaemia on day 4 in mice infected with Plasmodium berghei (ip, 40 mg/kg); assay type: functional; summary of the method: as §5
[23] = system: Mus musculus; assay: Percentage of parasitaemia on day 11 in mice infected with Plasmodium berghei (ip, 40 mg/kg); assay type: functional; summary of the method: as §5
[24] = system: Plasmodium falciparum; assay: In vitro efficacy for chloroquine-sensitive Plasmodium falciparum D6; conditions: read-out: ED50 (the source's name)
[25] = system: Plasmodium falciparum; assay: Effect on glutathione content of chloroquine-resistant Plasmodium falciparum K1 culture after 24 hrs at 150 nM; assay type: functional; summary of the method: as §7
[26] = target: T3, Glutathione S-transferase (Plasmodium falciparum); assay: Effect on glutathione S-transferase (GST) activity of chloroquine-resistant Plasmodium falciparum K1 in culture after 24 hrs treatment at 30 nM conc; assay type: functional; summary of the method: as §8
[27] = target: T3, Glutathione S-transferase (Plasmodium falciparum); assay: Effect on glutathione S-transferase (GST) activity of chloroquine-resistant Plasmodium falciparum K1 in culture after 24 hrs treatment at 500 nM conc; assay type: functional; summary of the method: as §8
[28] = target: Glutathione reductase (Plasmodium falciparum K1) (UniProt Q94655); assay: Effect on glutathione reductase activity of chloroquine-resistant Plasmodium falciparum K1 in culture after 24 hrs treatment at 150 nM conc; assay type: functional; summary of the method: as §4
[29] = system: Plasmodium falciparum; assay: Effect on protein of chloroquine-resistant Plasmodium falciparum K1 culture after 24 hrs at 150 nM; assay type: functional; summary of the method: as §3
[30] = system: Plasmodium falciparum; assay: Effect on glutathione content of chloroquine-resistant Plasmodium falciparum K1 culture after 24 hrs at 500 nM; assay type: functional; summary of the method: as §7
[31] = system: Plasmodium falciparum; assay: Effect on nucleic acid of chloroquine-resistant Plasmodium falciparum K1 culture after 24 hrs at 150 nM; assay type: functional; summary of the method: as §3
[32] = Susceptibility of compound to hydrolysis at 37 degrees C for RPMI-10% human serum; assay type: ADME; conditions: RPMI with 10% human serum
Summary of the method: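 Prodrug (100 μM final, from 1 mM stock in 10% aqueous DMSO) is held in RPMI with 10% human serum at 37 °C and sampled from 0 to 77.5 h. Samples are mixed with EtOH plus internal reference, centrifuged, and the supernatant is analysed by HPLC. Half-life of ester disappearance is the mean of two determinations.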

[33] = system: Plasmodium falciparum; assay: In vitro efficacy for chloroquine-sensitive Plasmodium falciparum Thai strain; conditions: read-out: ED50 (the source's name)
[34] = target: T1, Glutathione reductase, mitochondrial (Homo sapiens); assay: In vitro inhibition of human Glutathione Reductase; Not active; summary of the method: as §2
[35] = target: Glutathione reductase (Plasmodium falciparum 3D7) (UniProt O15770); assay: In vitro inhibition of Plasmodium falciparum Glutathione Reductase; Not active; conditions: Plasmodium falciparum FcB1; summary of the method: as §2
[36] = read-out: ED50 (the source's name)

Sequence of Glutathione reductase (Plasmodium falciparum 3D7) (O15770 whole entry): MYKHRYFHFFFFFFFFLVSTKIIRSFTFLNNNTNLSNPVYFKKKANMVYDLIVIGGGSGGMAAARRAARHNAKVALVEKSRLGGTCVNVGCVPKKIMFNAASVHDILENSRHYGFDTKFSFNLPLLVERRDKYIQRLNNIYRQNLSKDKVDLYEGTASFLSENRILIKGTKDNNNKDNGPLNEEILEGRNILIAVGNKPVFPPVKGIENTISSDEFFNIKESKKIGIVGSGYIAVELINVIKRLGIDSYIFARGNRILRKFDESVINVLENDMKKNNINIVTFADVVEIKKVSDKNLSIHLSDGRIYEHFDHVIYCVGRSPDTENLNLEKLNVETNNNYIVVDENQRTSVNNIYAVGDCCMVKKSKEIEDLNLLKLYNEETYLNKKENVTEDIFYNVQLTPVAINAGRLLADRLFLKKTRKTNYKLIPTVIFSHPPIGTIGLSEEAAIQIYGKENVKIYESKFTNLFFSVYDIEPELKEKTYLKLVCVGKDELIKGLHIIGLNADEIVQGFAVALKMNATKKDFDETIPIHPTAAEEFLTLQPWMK
Sequence of Glutathione reductase (Plasmodium falciparum K1) (Q94655 whole entry): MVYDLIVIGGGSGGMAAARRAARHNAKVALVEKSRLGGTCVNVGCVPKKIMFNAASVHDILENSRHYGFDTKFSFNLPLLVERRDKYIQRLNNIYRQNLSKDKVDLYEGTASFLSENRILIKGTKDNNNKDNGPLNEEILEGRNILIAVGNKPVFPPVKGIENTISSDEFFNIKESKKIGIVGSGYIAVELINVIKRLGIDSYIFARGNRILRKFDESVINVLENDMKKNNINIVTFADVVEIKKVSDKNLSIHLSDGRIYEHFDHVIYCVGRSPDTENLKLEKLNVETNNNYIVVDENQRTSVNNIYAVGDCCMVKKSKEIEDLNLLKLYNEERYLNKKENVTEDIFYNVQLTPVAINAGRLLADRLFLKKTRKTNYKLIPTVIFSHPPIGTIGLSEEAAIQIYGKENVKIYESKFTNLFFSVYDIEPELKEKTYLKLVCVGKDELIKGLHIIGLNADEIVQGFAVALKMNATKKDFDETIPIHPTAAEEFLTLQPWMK
Sequence of Glutathione reductase (O15770 whole entry): as the sequence (O15770 whole entry) above

CC1=C(CCCCCC(=O)O)C(=O)c2ccccc2C1=O
pEC50 [1, 36]: 5.46
Ki.c [2]: 1.9 µM
pIC50 [3]: 6.30
Ki.c [4]: 0.5 µM
pIC50 [5]: 5.59

CC1=C(CCCCCC(=O)OCc2cc(NC(=O)CN3CCCCC3)cc(Nc3ccnc4cc(Cl)ccc34)c2)C(=O)c2ccccc2C1=O
Excess MST [6]: 178%
Protein [7]: 1.1 mg/mL
pEC50 ([1]; read-out: ED50): 7.64
Nucleic acids [8]: 81 ng/mg
Protein [9]: 0.4 mg/mL
GR activity [10]: 30 mU mg-1
pEC50 [11]: 7.53
pEC50 [12]: 7.59
Parasitaemia [13]: 48%
pEC50 [14]: 7.64
GR activity [15]: 6 mU mg-1
pEC50 [16]: 7.58
half-life [17]: > 80 h
Nucleic acids [18]: 89 ng/mg
Glutathione [19]: 14.8 nM/mg
half-life [20]: > 80 h
GST activity [21]: 4.3 mU mg-1
Parasitaemia [22]: <0.1%
Parasitaemia [23]: 9%
pEC50 [24]: 7.56
Glutathione [25]: <1 nM/mg
GST activity [26]: 3.7 mU mg-1
GST activity [27]: 9.5 mU mg-1
GR activity [28]: 8 mU mg-1
Protein [29]: 0.6 mg/mL
Glutathione [30]: <1 nM/mg
Nucleic acids [31]: 79 ng/mg
half-life [32]: > 80 h
pEC50 [33]: 7.44

COC(=O)CCCCCC1=C(C)C(=O)c2ccccc2C1=O
pEC50 [1, 36]: 4.97
half-life [17]: 0.5 h
NA [34]: inactive
half-life [20]: 1 h
NA [35]: inactive
half-life [32]: > 3 h

CC1=C(CCCCC(=O)O)C(=O)c2ccccc2C1=O
pEC50 [1, 36]: 5.55
Ki.c [2]: 1.8
pIC50 [3]: 5.40
Ki.c [4]: 3.1 µM
pIC50 [5]: 5.57

CCCC(=O)OCOC(=O)CCCCCC1=C(C)C(=O)c2ccccc2C1=O
pEC50 [1, 36]: 4.65
half-life [17]: 0.5 h
NA [34]: inactive
half-life [20]: 1 h
NA [35]: inactive

CC1=C(CCCCCC(=O)OCc2cc(NC(=O)CN3CCCCC3)cc(Nc3ccnc4cc(Cl)ccc34)c2)C(=O)c2c(O)cccc2C1=O
pEC50 ([1]; read-out: ED50): 7.25

CC1=C(CCCCCC(=O)OCOC(=O)C(C)(C)C)C(=O)c2ccccc2C1=O
pEC50 [1, 36]: 4.62
half-life [17]: 1 h
NA [34]: inactive
half-life [20]: 2 h
NA [35]: inactive
